Data as given in ChEMBL document CHEMBL2062482 (J Med Chem, 2012).

Tests used:
[1] = tested on: Rattus norvegicus; test: Terminal half life in Sprague-Dawley rat at 20 mg/kg, iv; assay type: ADME, organism-based; set-up: dose 20 mg/kg, route intravenous; details: in vivo
In short: (§1)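 Single IV bolus, plasma sampled serially to 24 h post-dose, drug measured by LC-MS/MS, parameters by non-compartmental analysis. Rats and monkeys n = 3 per dose, dogs n = 3 at 1 mg/kg and n = 2 at 20 mg/kg. Nude mice n = 27 per dose level, n = 3 per time point. Mice received the HCl salt in 10% hydroxypropyl-β-cyclodextrin; rats, dogs and monkeys received the TFA salt in PBS.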

[2] = tested on: Cynomolgus monkey; test: AUC (0 to infinity) in cynomolgus monkey at 20 mg/kg, iv; assay type: ADME, organism-based, Macaca fascicularis, Plasma; set-up: time infinity, dose 20 mg/kg, route intravenous; details: in vivo; in short: as §1
[3] = tested on: Canis familiaris; test: Cmax in Beagle dog at 1 mg/kg, iv; assay type: ADME, organism-based, Canis lupus familiaris; set-up: dose 1 mg/kg, route intravenous; details: in vivo; in short: as §1
[4] = tested on: MDA-MB-231; test: Antitumor activity against human MDA-MB-231 cells xenografted in mouse assessed as reduction in tumor volume at 100 mg/kg, po administered once in week measured on day 21 relative to control; set-up: scale not given: the % may be the effect or the level left
[5] = tested on: Rattus norvegicus; test: Volume of distribution at steady state in Sprague-Dawley rat at 1 mg/kg, iv; assay type: ADME, organism-based; set-up: dose 1 mg/kg, route intravenous; details: in vivo
In short: (§2)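 Single IV bolus at 1 or 20 mg/kg of TFA salt in phosphate-buffered saline to male Sprague-Dawley rats (n = 3 per dose), Beagle dogs (n = 3 at 1 mg/kg, male; n = 2 at 20 mg/kg, male/female) and male cynomolgus monkeys (n = 3 per dose). Serial plasma to 24 h; LC-MS/MS; non-compartmental analysis.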

[6] = tested on: Rattus norvegicus; test: Terminal half life in Sprague-Dawley rat at 1 mg/kg, iv; assay type: ADME, organism-based; set-up: dose 1 mg/kg, route intravenous; details: in vivo; in short: as §1
[7] = tested on: Rattus norvegicus; test: Cmax in Sprague-Dawley rat at 20 mg/kg, iv; assay type: ADME, organism-based; set-up: dose 20 mg/kg, route intravenous; details: in vivo; in short: as §1
[8] = tested on: Cynomolgus monkey; test: Cmax in cynomolgus monkey at 1 mg/kg, iv; assay type: ADME, organism-based, Macaca fascicularis; set-up: dose 1 mg/kg, route intravenous; details: in vivo; in short: as §1
[9] = tested on: Cynomolgus monkey; test: Terminal half life in cynomolgus monkey at 1 mg/kg, iv; assay type: ADME, organism-based, Macaca fascicularis; set-up: dose 1 mg/kg, route intravenous; details: in vivo; in short: as §1
[10] = tested on: Canis familiaris; test: Terminal half life in Beagle dog at 1 mg/kg, iv; assay type: ADME, organism-based, Canis lupus familiaris; set-up: dose 1 mg/kg, route intravenous; details: in vivo; in short: as §1
[11] = tested on: Canis familiaris; test: AUC (0 to infinity) in Beagle dog at 1 mg/kg, iv; assay type: ADME, organism-based, Canis lupus familiaris, Plasma; set-up: time infinity, dose 1 mg/kg, route intravenous; details: in vivo; in short: as §1
[12] = tested on: Rattus norvegicus; test: Cmax in Sprague-Dawley rat at 1 mg/kg, iv; assay type: ADME, organism-based; set-up: dose 1 mg/kg, route intravenous; details: in vivo; in short: as §1
[13] = tested on: Cynomolgus monkey; test: Cmax in cynomolgus monkey at 20 mg/kg, iv; assay type: ADME, organism-based, Macaca fascicularis; set-up: dose 20 mg/kg, route intravenous; details: in vivo; in short: as §1
[14] = tested on: Rattus norvegicus; test: Volume of distribution at steady state in Sprague-Dawley rat at 20 mg/kg, iv; assay type: ADME, organism-based; set-up: dose 20 mg/kg, route intravenous; details: in vivo; in short: as §2
[15] = tested on: Cynomolgus monkey; test: Terminal half life in cynomolgus monkey at 20 mg/kg, iv; assay type: ADME, organism-based, Macaca fascicularis; set-up: dose 20 mg/kg, route intravenous; details: in vivo; in short: as §1
[16] = tested on: Mus musculus; test: Toxicity in po dosed mouse xenografted with human MDA-MB-231 cells assessed as effect on body weight measured on days 28; assay type: organism-based; details: in vivo
In short: (§3)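 MDA-MB-231 cells (1.5 × 10^7, 1:1 Matrigel in PBS) implanted subcutaneously in right flank of female nude mice aged 6–8 weeks; ten per group, mean starting tumor 168 mm3. Oral gavage in PBS vehicle, 4.0 mL/kg, schedules including 10, 50 or 100 mg/kg weekly, 10 mg/kg daily or every third day. Body weights measured twice weekly.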

[17] = Volume of distribution at steady state in Beagle dog at 1 mg/kg, iv; assay type: ADME, organism-based, Canis lupus familiaris; set-up: dose 1 mg/kg, route intravenous; details: in vivo, read-out: Vdss; in short: as §2
[18] = tested on: Cynomolgus monkey; test: Volume of distribution at steady state in cynomolgus monkey at 20 mg/kg, iv; assay type: ADME, organism-based, Macaca fascicularis; set-up: dose 20 mg/kg, route intravenous; details: in vivo; in short: as §2
[19] = tested on: Cynomolgus monkey; test: AUC (0 to infinity) in cynomolgus monkey at 1 mg/kg, iv; assay type: ADME, organism-based, Macaca fascicularis, Plasma; set-up: time infinity, dose 1 mg/kg, route intravenous; details: in vivo; in short: as §1
[20] = tested on: Rattus norvegicus; test: AUC (0 to infinity) in Sprague-Dawley rat at 1 mg/kg, iv; assay type: ADME, organism-based, Plasma; set-up: time infinity, dose 1 mg/kg, route intravenous; details: in vivo; in short: as §1
[21] = Cmax in Beagle dog at 20 mg/kg, iv; assay type: ADME, organism-based, Canis lupus familiaris; set-up: dose 20 mg/kg, route intravenous; details: in vivo; in short: as §1
[22] = tested on: Mus musculus; test: Cmax in mouse at 100 mg/kg, po; assay type: ADME, organism-based; set-up: dose 100 mg/kg, route oral; details: in vivo
In short: (§4)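 Female mice given the mono-TFA salt orally at 100 mg/kg as a solution in PBS.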

[23] = tested on: Canis familiaris; test: Terminal half life in Beagle dog at 20 mg/kg, iv; assay type: ADME, organism-based, Canis lupus familiaris; set-up: dose 20 mg/kg, route intravenous; details: in vivo; in short: as §1
[24] = tested on: Canis familiaris; test: Volume of distribution at steady state in Beagle dog at 20 mg/kg, iv; assay type: ADME, organism-based, Canis lupus familiaris; set-up: dose 20 mg/kg, route intravenous; details: in vivo; in short: as §2
[25] = tested on: Mus musculus; test: Toxicity in mouse xenografted with human MDA-MB-231 cells assessed as effect on body weight at 100 mg/kg, po after 28 days; assay type: organism-based; set-up: dose 100 mg/kg, route oral; details: in vivo, 672 h; in short: as §3
[26] = tested on: Rattus norvegicus; test: AUC (0 to infinity) in Sprague-Dawley rat at 20 mg/kg, iv; assay type: ADME, organism-based, Plasma; set-up: time infinity, dose 20 mg/kg, route intravenous; details: in vivo; in short: as §1
[27] = tested on: Cynomolgus monkey; test: Volume of distribution at steady state in cynomolgus monkey at 1 mg/kg, iv; assay type: ADME, organism-based, Macaca fascicularis; set-up: dose 1 mg/kg, route intravenous; details: in vivo; in short: as §2
[28] = tested on: Mus musculus; test: AUC in mouse at 100 mg/kg, po; assay type: ADME, organism-based, Plasma; set-up: dose 100 mg/kg, route oral; details: in vivo; in short: as §4
[29] = tested on: Canis familiaris; test: AUC (0 to infinity) in Beagle dog at 20 mg/kg, iv; assay type: ADME, organism-based, Canis lupus familiaris, Plasma; set-up: time infinity, dose 20 mg/kg, route intravenous; details: in vivo; in short: as §1

CN[C@@H](C)C(=O)N[C@H](C(=O)N1CCC[C@H]1C(=O)Nc1snnc1-c1ccccc1)C1CCCCC1.O=C(O)C(F)(F)F
beta t1/2 [1]: 50.4 min
AUC [2]: 19 µM·h
Cmax [3]: 3.8 µM
Activity [4]: 85%
Vdss [5]: 2 L/kg
beta t1/2 [6]: 25.8 min
Cmax [7]: 31 µM
Cmax [8]: 1.46 µM
beta t1/2 [9]: 26.4 min
beta t1/2 [10]: 54 min
AUC [11]: 2.1 µM·h
Cmax [12]: 1.1 µM
Cmax [13]: 24 µM
Vdss [14]: 1.7 L/kg
beta t1/2 [15]: 46.2 min
Activity [16]: >= 5%
Vd [17]: 1 L/kg
Vdss [18]: 2.2 L/kg
AUC [19]: 0.71 µM·h
AUC [20]: 0.51 µM·h
Cmax [21]: 30 µM
Cmax [22]: 53.7 µM
beta t1/2 [23]: 120 min
Vdss [24]: 1.5 L/kg
Activity [25]: Toxic
AUC [26]: 25 µM·h
Vdss [27]: 1.6 L/kg
AUC [28]: 203.5 µM·h
AUC [29]: 36 µM·h
